Common to all, as to format: cell-based
Data set [1] concerns H. pylori ATCC 43504. The data set can be described thus: H. pylori IC50 dose response. Particulars: for IC50: Helicobacter pylori.
Data set [2] in a line: Cytotoxicity assay. The following applies: human, FaDu cells. The gist of the method: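 FaDu cells, maintained per ATCC protocols, were seeded in EMEM with 10% FBS at 3 x 10^5 cells/ml and grown 24 h at 37°C, 5% CO2. Medium was replaced with two-fold serial dilutions of test compound in fresh medium for 72 h, then with FBS-free EMEM plus resazurin (final 0.15 mM) for 3-5 h. Fluorescence read at ex 540/em 590 nm. IC50 fitted from percent inhibition versus growth controls, converted to pIC50, and reported as mean ± S.E.M.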

The test system of data set [3] is H. pylori SS1. The data set is described as follows: H. pylori IC50 dose response. The following applies: for fold greater potency than compound 1: H. pylori SS1; for IC50: Helicobacter pylori, SS1, read-out: H. pylori SS1 pIC50 (converted).
Where [4] appears, read: ATCC43504, read-out: H. pylori ATCC 43504 pIC50 (converted).

SMILES strings stand for the structures. Where two headings read alike, the source gives them in different places. Where only a bound is given, the exact number is not on record here.

`CC(CO)Nc1ncnc2sc(-c3ccccc3)cc12` (stereo not drawn) [Compound 10, 2-((6-phenylthieno[2,3-d]pyrimidin-4-yl)amino)propan-1-ol]: the “fold increase in potency over compound 1” value in data set [1] (ATCC43504) was found to be 37 fold. Further, the IC50 in data set [1] (setting [4]) was 39.8 nM. Besides, in data set [2], the IC50 at 72 h was 100000 nM. In data set [3], the “fold greater potency than compound 1” value was 20 fold and the IC50 was 79.4 nM.

As to `CCC(O)CNc1ncnc2sc(-c3ccccc3)cc12` (stereo not drawn) [Compound 17, 1-((6-phenylthieno[2,3-d]pyrimidin-4-yl)amino)butan-2-ol], the IC50 in data set [1] (setting [4]) was 794 nM; in data set [3], 251 nM. The compound also showed an IC50 at 72 h in data set [2] of 39800 nM.

Turning to `OCCCCNc1ncnc2sc(-c3ccccc3)cc12` [Compound 15, 4-((6-phenylthieno[2,3-d]pyrimidin-4-yl)amino)butan-1-ol], the IC50 in data set [1] (setting [4]) is 1580 nM; in data set [3], 316 nM. Further, the IC50 at 72 h in data set [2] was 126000 nM.

Consider `Cc1sc2ncnc(N[C@@H](CO)c3ccccc3)c2c1C` [Compound 37, (R)-2-((5,6-dimethylthieno[2,3-d]pyrimidin-4-yl)amino)-2-phenylethan-1-ol], for which the IC50 in data set [1] (setting [4]) was 6310 nM; in data set [3], 631 nM. Besides, the IC50 at 72 h in data set [2] was less than 20000 nM.

With `COc1cccc(CNc2ncnc3sc(-c4ccccc4)cc23)c1OC` [Compound 23, N-(2,3-dimethoxybenzyl)-6-phenylthieno[2,3-d]pyrimidin-4-amine], the IC50 in data set [1] (setting [4]) was 1580 nM; in data set [3] it was 501 nM. Besides, in data set [2], the IC50 at 72 h was 25100 nM.

With `Cc1sc2ncnc(N[C@@H](CO)c3ccccc3)c2c1-c1ccccc1` [Compound 39, (R)-2-((6-methyl-5-phenylthieno[2,3-d]pyrimidin-4-yl)amino)-2-phenylethan-1-ol], the IC50 in data set [1] (setting [4]) was 15800 nM; in data set [3] it was 7940 nM. In addition, the IC50 at 72 h in data set [2] was 126000 nM.

Regarding `COc1ccc(CCNc2ncnc3sc(-c4ccccc4)cc23)cc1OC` [Compound 19, N-(3,4-dimethoxyphenethyl)-6-phenylthieno[2,3-d]pyrimidin-4-amine], in data set [1] (ATCC43504), the “fold improved potency over compound 2” value was found to be 11 fold. For the same compound, the IC50 in data set [1] (ATCC43504) was 160 nM; in data set [1] (setting [4]), 158 nM; in data set [3] it was 39.8 nM. For the same compound, in data set [2], the IC50 at 72 h was 126000 nM.

With `Cc1c(-c2ccccc2)sc2ncnc(N[C@@H](CO)c3ccccc3)c12` [Compound 38, (R)-2-((5-methyl-6-phenylthieno[2,3-d]pyrimidin-4-yl)amino)-2-phenylethan-1-ol], the IC50 in data set [1] (setting [4]) was 316 nM; in data set [3], 50.1 nM. In data set [2], this compound showed an IC50 at 72 h of 20000 nM.

On to `c1ccc(-c2cc3c(NCCc4ccncc4)ncnc3s2)cc1` [Compound 21, 6-phenyl-N-(2-(pyridin-4-yl)ethyl)thieno[2,3-d]pyrimidin-4-amine], for which the figures for the IC50 in data set [1] (setting [4]) and in data set [3] were 2510 nM and 1260 nM, respectively. The IC50 at 72 h in data set [2] was 126000 nM.

Consider `c1ccc(-c2cc3c(NCCc4cccnc4)ncnc3s2)cc1` [Compound 22, 6-phenyl-N-(2-(pyridin-3-yl)ethyl)thieno[2,3-d]pyrimidin-4-amine], for which the IC50 in data set [1] (setting [4]) is 6310 nM; in data set [3], 3160 nM. Besides, in data set [2], the IC50 at 72 h is 100000 nM.

With `CCC(CO)Nc1ncnc2sc(-c3ccccc3)cc12` (stereo not drawn) [Compound 16, 2-((6-phenylthieno[2,3-d]pyrimidin-4-yl)amino)butan-1-ol], the IC50 in data set [1] (setting [4]) was 100 nM; in data set [3] it was 20 nM. Further, the IC50 at 72 h in data set [2] is 39800 nM.

On to `CC(O)CNc1ncnc2sc(-c3ccccc3)cc12` (stereo not drawn) [Compound 11, 1-((6-phenylthieno[2,3-d]pyrimidin-4-yl)amino)propan-2-ol], for which the “fold increase in potency over compound 1” value in data set [1] (ATCC43504) is reported as “less than 2 fold”. In addition, the IC50 in data set [1] (setting [4]) was 1000 nM. The compound further had an IC50 at 72 h in data set [2] of 63100 nM. In data set [3], the “fold greater potency than compound 1” value came out at 4 fold and the IC50 was 398 nM.
